Fh CTSL1 inh – Fasciola hepatica cathepsin L1 inhibitors, primary screen, counter-screen for PFM18AAP inhibitor project, biochemical, QFRET, fluorogenic peptide substrate. inhibition, % at 5.96 µM. recombinant F. hepatica cathepsin L1, Z-Leu-Arg-MCA fluorescence. 300,000 compounds, 0.49% hits;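 active = inhibition above the mean of all tested compounds plus 3 SD, set per screening campaign, cut at about 17% in these data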;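 note: 0% = plate median of test compound wells and 100% = 1 µM Z-Phe-Ala-diazomethylketone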
FXN GAA850 act – FXN promoter activators, primary screen, cell-based, luciferase luminescence, HEK293 lucGAA850 | HEK293 lucGAA850 FXN promoter luciferase reporter, 24 h; percent of 10 µM SAHA response | activation, % at 6 µM | 360,000 compounds, 0.56% hits | AID 540364, 2011;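 active = activation above the average of all compounds screened plus 3 SD, cutoff fixed separately per campaign, cut at about 7.5% in these data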;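 note: 0% = DMSO wells and 100% = 10 µM SAHA wells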
AHR activator – AHR activators, primary screen, cell-based, luminescence, luciferase reporter, human; Aryl hydrocarbon receptor (Homo sapiens), P35869; AHR-responsive luciferase reporter cells; activation, % at 5 µM; 320,000 compounds, 2.5% hits; AID 2796, 2010; in the data active = activation above about 47%;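 note: 0% = vehicle wells and 100% = reference agonist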
PfM18AAP inh – PfM18AAP inhibitors, malaria aminopeptidase, primary screen, biochemical, QFRET, recombinant enzyme. M18 aspartyl aminopeptidase (Plasmodium falciparum 3D7). inhibition, % at 7.35 µM. 290,000 compounds, 1.2% hits. H-Glu-NHMec fluorogenic cleavage;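 active = inhibition above the campaign mean inhibition over all tested compounds plus 3 SD, cut at about 28% in these data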;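 note: 0% = plate median of test compound wells and 100% = 2 mM ZnCl2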
SENP1 inh – human SENP1 catalytic domain inhibitors, primary screen, biochemical, FRET, uHTS; inhibition, % at 10 µM; recombinant SENP1 catalytic domain, CyPet-SUMO1-YPet FRET cleavage; 360,000 compounds, 0.21% hits;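 active = inhibition at least 30% at 10 µM, raw YFP signal under a set limit, fluorescence ratio 0.5 to 1.5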;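 note: 0% = enzyme with DMSO and 100% = no enzyme wells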
Target sequence (Q9P0U3 419-644 limits assumed): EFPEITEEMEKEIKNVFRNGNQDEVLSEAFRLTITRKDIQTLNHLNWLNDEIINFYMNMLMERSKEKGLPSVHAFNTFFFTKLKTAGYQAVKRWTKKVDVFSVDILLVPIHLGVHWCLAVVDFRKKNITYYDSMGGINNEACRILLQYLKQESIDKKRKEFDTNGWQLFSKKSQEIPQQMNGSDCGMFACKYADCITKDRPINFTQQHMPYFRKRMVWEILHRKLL
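Test system: recombinant human SENP1 catalytic domain, His6-tagged / Medium: pH 8 Tris buffer with EDTA, NaCl, BME, BSA, NP40, catalase / Also added: SUMO1 FRET substrate flanked by Cypet and Ypet, 25 nM / Times: 50 min reaction at room temperature / Signal: FRET, CFP and YFP emission / Control set: no-enzyme low control and enzyme-plus-DMSO high control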
HDAC3 inhib – HDAC3 deacetylase inhibitors, primary screen, biochemical, fluorescence, cell-free homogeneous. AID 2718, 2010. recombinant HDAC3, fluorogenic peptide/trypsin coupled. Histone deacetylase 3 (Homo sapiens), O15379. inhibition, % at 8.3 µM. 320,000 compounds, 0.15% hits; in the data active = inhibition above about 26%, passing the limit was not always enough
GAA30 FXN cntr – GAA30 FXN promoter activators, confirmation, counter-screen for GAA850 frataxin promoter activator project, cell-based, luminescence, HEK293, lucGAA30, triplicate; shares compounds with FXN GAA850 act; HEK293 lucGAA30 FXN promoter luciferase, 24 h; DMSO = 0%, 5 µM ipriflavone = 100%; activation, % at 6 µM; 1,900 compounds, 66% hits;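 active = mean activation above the mean of solvent-only control wells plus 3 SD, cut at about 22% in these data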;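 note: counterscreen of GAA850 promoter hits where activity marks nonselective or luminescence artifacts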
GAA850 confirm – FXN GAA850 promoter activators in reporter cells, confirmation, cell-based, luminescence, HEK293 lucGAA850, triplicate; 1,900 compounds, 86% hits; HEK293 lucGAA850 FXN promoter luciferase reporter, 24 h; 100% = activation by SAHA; activation, % at 6 µM; shares compounds with FXN GAA850 act;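 active = mean activation above a set limit taken from the primary screen, cut at about 8% in these data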;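 note: 0% = DMSO wells and 100% = 10 µM SAHA wells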
* = called active by the depositor; . = no result shown. An excerpt weighted towards active compounds, which were near 4.2% of everything screened.

SMILES | Fh CTSL1 inh | FXN GAA850 act | AHR activator | PfM18AAP inh | SENP1 inh | HDAC3 inhib | GAA30 FXN cntr | GAA850 confirm
Cc1ccc(S(=O)(=O)Nc2ccc(S(=O)(=O)Nc3nccs3)cc2)cc1C | . | 2 | 0 | . | 4 | . | . | .
CC(NC(=O)Nc1ccccc1Cl)c1ccc2c(c1)OCO2 (centres undefined) | 1 | 2 | 42 | -9 | 3 | -1 | . | .
CC(C)(C)c1ccc(/C=C/C(=O)Nc2nncs2)cc1 | 0 | 7.6* | 15 | 1 | 2 | 7 | 108* | 39*
COc1cc2c(cc1OC)C1=C(C#N)CC/C(=N\S(=O)(=O)c3cccc(Cl)c3)N1CC2 | 2 | 8.2* | 3 | 7 | -11 | 7 | 27* | 14*
CCCCN1C[C@H](CSC)[C@@H](CC(=O)Nc2ccc(Br)cc2)C1=O | . | -1 | . | . | 1 | . | . | .
N#C/C(=C\c1ccc(N2CCOCC2)o1)c1ccccc1 | 15 | 12* | -1 | -3 | -10 | 0 | 139* | 45*
CC(C)COc1ccc(C(=O)Nc2cc(S(=O)(=O)N3CCOCC3)ccc2N2CCCC2)cc1 | . | 0 | 0 | . | -4 | -3 | . | .
COc1ccc(-n2c(SCC(=O)O)nc3sc4c(c3c2=O)CCCC4)cc1 | 8 | 8.3* | 4 | -11 | 3 | 7 | 22* | 15*
Cc1cc(C(O)c2ncc(-c3ccccc3F)[nH]2)ccc1F (centres undefined) | . | 3 | . | . | 0 | . | . | .
Cc1cnc(N=Nc2ccccc2)[nH]1 | . | 7.7* | . | . | 0 | . | 101* | 28*
CC(C)(C)C(=O)Cn1ncc(Cl)c(Cl)c1=O | . | 9.0* | . | -13 | 1 | . | 6 | 6
COc1ccc(S(=O)(=O)N2CCCCC2)cc1NC(=O)CNc1ccccc1C(C)=O | . | 1 | 3 | . | -29 | 6 | . | .
Cc1c(NC(=O)Nc2cccc(C#N)c2)c(=O)n(-c2ccccc2)n1C | -1 | 0 | 0 | -3 | 1 | 1 | . | .
O=C(N(Cc1ccccc1)c1ccccn1)C12CC3CC(CC(C3)C1)C2 | -1 | 11* | 3 | 3 | 0 | 1 | 31* | 11*
COc1ccc(S(=O)(=O)Nc2ccccc2C(=O)NCc2cccnc2)cc1 | -6 | -1 | 2 | 3 | 2 | -5 | . | .
CCOC(=O)c1oc2ccccc2c1NC(=O)C(C)(C)C | -5 | 1 | 4 | -15 | 3 | 0 | . | .
CC(OC(=O)C1CC1)C(=O)Nc1cccc(S(=O)(=O)N2CCOCC2)c1 (centres undefined) | . | 0 | 1 | . | 0 | 0 | . | .
O=C(Nc1ccc(Cl)cc1F)c1ccccc1Br | -1 | 6 | 9 | -2 | 2 | -1 | . | .
CNc1nc(Nc2ccc(Br)cc2)nc(N)c1[N+](=O)[O-] | 3 | 9.1* | 70* | -2 | 5 | 0 | 91* | 42*
COc1ccc(-c2nnc(Nc3nc4c(OC)cccc4s3)o2)c(OC)c1 | 0 | 9.0* | 26 | -2 | -10 | 4 | 19 | 23*
CC1=CC(=O)N(c2cccc3c(N4C(=O)C=C(C)C4=O)cccc23)C1=O | . | 9.2* | . | . | -1 | . | 15 | 26*
O=C(Nc1c(-c2ccc(Cl)cc2)[nH][nH]c1=O)c1ccc(Br)cc1 | . | . | . | . | 0 | . | . | .
C[C@@]12C(=O)N(CC3CCCO3)CC(=O)N1[C@H]1c3ccccc3OC[C@@H]1[C@@H]2c1ccccc1 (some centres undefined) | . | 12* | -2 | . | 2 | 8 | 17 | 14*
COC(=O)c1ccc(NN=Nc2ccc(C)cc2)cc1 | -1 | 7.8* | 9 | -2 | 12 | . | 84* | 31*
